Screening results as filed in PubChem.
A selection: hits, their analogues and other compounds. The true share with any hit is near 1.3%.
DDE Tn6 FP inh: inhibitors of Tn6 peptide binding to human fibrin DD(E). P02675. Fibrin DD(E) TRITC-Tn6 fluorescence polarization displacement. inhibition, % at 8.3 µM. 370,000 compounds, 0.21% hits. AID 720509;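 active means inhibition above a per-campaign cutoff: mean of compounds within control limits plus 3 SD, cut at about 15% in these data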;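 further: 0% = median of all compound wells on the plate and 100% = blocking peptide control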
Target sequence (P02675 whole entry, looked up): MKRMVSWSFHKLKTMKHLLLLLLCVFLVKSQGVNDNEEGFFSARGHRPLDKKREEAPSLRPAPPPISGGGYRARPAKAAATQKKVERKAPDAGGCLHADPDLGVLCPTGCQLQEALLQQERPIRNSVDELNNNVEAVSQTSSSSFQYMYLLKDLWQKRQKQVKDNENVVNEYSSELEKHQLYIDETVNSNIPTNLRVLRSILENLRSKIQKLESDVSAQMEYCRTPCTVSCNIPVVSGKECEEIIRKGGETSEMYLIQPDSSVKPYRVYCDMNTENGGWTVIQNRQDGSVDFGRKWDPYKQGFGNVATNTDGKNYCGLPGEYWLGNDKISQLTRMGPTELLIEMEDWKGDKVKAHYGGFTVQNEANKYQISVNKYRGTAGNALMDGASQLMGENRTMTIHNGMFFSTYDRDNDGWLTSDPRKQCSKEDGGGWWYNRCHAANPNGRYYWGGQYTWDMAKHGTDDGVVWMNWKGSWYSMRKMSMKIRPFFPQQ
CendR NRP1 mod: modulators of CendR peptide binding to human neuropilin-1. O14786. FAM-RPARPAR peptide binding to NRP-1, fluorescence polarization. inhibition, % at 25 µM. 360,000 compounds, 0.85% hits. AID 602438;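 active means inhibition or corrected inhibition above about 18%, plus a signal ratio from 0.5 to 1.5, limit read from the data, passing the limit was not always enough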
Tn7 DDE FP: DD(E)-Tn7 binding inhibition, primary FP screen; FP displacement of FITC-Tn7 peptide from fibrin DD(E); 0% = median of compound wells per plate; inhibition, % at 8.3 µM; 370,000 compounds, 0.13% hits; AID 720508;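 active means inhibition above the mean of compounds falling within the control limits plus 3 SD of them, cut at about 14% in these data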;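 further: 0% = plate median of compound wells and 100% = 10 µM Aha-Tn7 peptide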
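Also added: labelled Tn7 tracer, 0.1 µM; Assay system: human fibrin DD(E) protein; Amount: 2 µM fibrin DD(E); Schedule: 10 min compound pre-incubation, 3 h probe incubation at room temperature; Repeats: one replicate per compound; Read-out basis: percent inhibition; Measured by: fluorescence polarization of the labelled Tn7 tracer.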
aDG glyco up: increases alpha dystroglycan glycosylation | Pro5-aDG cells, alpha-DG glycosylation AlphaScreen (IIH6); 0% Pro5, 100% B10-LARGE cell signal | activation, % at 10 µM | 360,000 compounds, 0.22% hits;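 active means activation of at least 8% versus controls, or a plate z-score of at least 8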;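 further: Pro5 are CHO cells carrying HIG-tagged alpha-DG that lacks glycosylation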
DDE Tn7 confirm: DD(E)-Tn7 binding inhibition, FP confirmation. FP displacement of TRITC-Tn7 peptide from DD(E); 0% set at plate's compound-well median. 460 compounds, 5% hits. AID 720628. inhibition, % at 8.3 µM. shares compounds with Tn7 DDE FP;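 active means inhibition above the campaign cutoff, the mean of compounds within control limits plus 3 SD, cut at about 14% in these data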;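 further: 100% = median FP of high control wells holding Aha-Tn7 inhibitor peptide; displacers lower polarization since freed probe rises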
Tn7 DDE ctr: counter-screen for inhibitors of Tn7 peptide binding to fibrin DD(E). inhibition, % at 8.3 µM. TRITC-Tn7 probe displacement, fluorescence polarization. AID 720633. 460 compounds, 3% hits. shares compounds with Tn7 DDE FP;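 active means inhibition above the cutoff, the mean of compounds lying between the control bounds plus 3 SD of those compounds, cut at about 17% in these data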;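 further: 0% = median of compound sample wells and 100% = excess unlabeled Aha-Tn7 peptide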
DDE Tn6 FP ctr: DD(E)-Tn6 binding inhibition, counter-screen; 680 compounds, 2% hits; inhibition, % at 8.3 µM; shares compounds with DDE Tn6 FP inh; AID 720621; Fibrin DD(E), TRITC-Tn6 fluorescence polarization displacement; 0% = median of compound wells, not DMSO;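 active means inhibition above the mean of test compounds lying between the control limits plus 3 SD of those, cut at about 14% in these data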;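 further: 0% = median of compound wells and 100% = wells with Aha-Tn7 blocking peptide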
Tn6 DDE conf: DD(E)-Tn6 binding inhibition, FP confirmation; FP displacement of TRITC-Tn6 peptide from DD(E); 0% = per-plate median of test wells; inhibition, % at 8.3 µM; AID 720631; shares compounds with DDE Tn6 FP inh; 680 compounds, 10% hits;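 active means inhibition above the mean of compounds lying within the control limits plus 3 SD, cut at about 16% in these data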;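 further: 100% = high control wells holding a competing inhibitor peptide at 10 µM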
An asterisk follows results filed as active; . = no result given; + = active, no number.

SMILES	DDE Tn6 FP inh	CendR NRP1 mod	Tn7 DDE FP	aDG glyco up	DDE Tn6 FP ctr	Tn6 DDE conf	others
COc1cccc2c1C(=O)c1c(O)c3c(c(O)c1C2=O)CC(O)(C(=O)CO)CC3OC1CC(N(C)C)C(O)C(C)O1 (configuration not stated)	+	144.7	16.2*	-0.4	-7.4	93.2*	DDE Tn7 confirm=-7.4;Tn7 DDE ctr=93.2*
CC1(NC(=O)C23CC4CC(CC(C4)C2)C3)CCS(=O)(=O)C1 (configuration not stated)	-2.1	2.9	-7.4	-0.2	.	.
CC(C)C[C@H]1COc2cccc(NCCO)c2S(=O)(=O)N1	1.1	.	-5.6	.	.	.
Cc1c(Cc2ccccc2)c(=O)oc2cc(OCC(=O)N3CCC(C(N)=O)CC3)ccc12	17.7*	-7.1	5.3	-0.1	1.0	1.7
COc1cccc2c1C(=O)c1c(O)c3c(c(O)c1C2=O)C[C@@](O)(C(C)=O)C[C@@H]3O[C@H]1C[C@H](N)[C@H](O)[C@H](C)O1	+	141.9	17.7*	-0.4	-8.6	93.2*	DDE Tn7 confirm=-8.6;Tn7 DDE ctr=93.2*
CN(CC(=O)Nc1ccccc1C(=O)NC1CC1)Cc1ccc(N(C)C)cc1	39.8*	10.9	18.2*	0.1	-5.6	-9.9	DDE Tn7 confirm=-5.6;Tn7 DDE ctr=-9.9
CC(=O)C1=C(C)Nc2ncnn2C1c1ccccc1OCc1ccccc1 (configuration not stated)	18.4*	-9.0	6.0	2.5	2.8	2.2
C#CCNC(=O)C[C@H]1C[C@@]2(C(=O)OC)C(=C[C@H](C(C)(C)C)O[C@@H]2C)N(Cc2ccccc2)C1=O	4.2	.	2.6	.	.	.
O=C(Cn1c(-c2cncs2)nc2ccccc21)N1CCOCC1	-3.4	.	2.9	.	.	.
C=C1CCN(c2ccc(C(=O)NCc3ccc(OC)cc3)cc2[N+](=O)[O-])CC1	15.3*	17.7	-0.6	-0.3	-3.0	-5.6
CCOc1ccc(S(=O)(=O)N(CC(=O)NCc2cccnc2)c2ccc(F)cc2)cc1	18.1*	13.5	2.9	-0.2	-2.7	-3.2
c1ccc(OCCCCN2CCCCC2)cc1	3.0	-1.3	-3.7	0.0	.	.
COc1ccc(N(Cc2cc3cc(OC)ccc3[nH]c2=O)C(=O)c2cccnc2)cc1	20.9*	-3.3	22.8*	-0.1	-6.4	-11.2	DDE Tn7 confirm=-6.4;Tn7 DDE ctr=-11.2
CCOC(=O)NC(=O)C(/C=N/c1sccc1C(=O)OC)=C(\C)O	0.6	-7.1	29.1*	-0.4	.	.	DDE Tn7 confirm=-4.2;Tn7 DDE ctr=-8.3
CC(C)CN1C(=O)[C@]2(CC(=O)N(C)C2c2ccccc2)c2cc(-n3cc(C4=CCCCC4)nn3)ccc21 (some centres not stated)	15.4*	.	-0.7	.	8.1	6.7
CCNC(=O)C1CCCN(C(=O)Cc2cccs2)CC1 (configuration not stated)	17.6*	-14.8	14.5*	0.4	2.0	-2.7	DDE Tn7 confirm=2.0;Tn7 DDE ctr=-2.7
N#CC(C#N)=c1ccc2c(c1)NC1(CCCCC1)N=2	41.8*	6.2	4.5	-0.8	11.4	34.4*
CCN(CC(=O)Nc1ccc(NC(C)=O)cc1)C(=O)C1(c2ccc(Cl)cc2)CCC1	-4.2	9.1	-2.9	0.0	.	.
COc1ccc(CNC(=O)C2CCCN(c3nc4ccccc4o3)C2)cc1 (configuration not stated)	-13.2	.	4.1	.	.	.
CN(C(=O)C12CC3CC(CC(C3)C1)C2)C1(C)CCS(=O)(=O)C1 (configuration not stated)	15.4*	6.3	-3.3	-0.2	3.2	-0.1
O=C(N[C@@H](Cc1ccccc1)C(=O)OCC(=O)N1CCOCC1)c1cccs1	17.8*	6.8	-0.7	0.0	3.0	-5.3
Oc1ccc2nnc3c(Br)cnn3c2c1	-6.5	76.4	17.1*	-0.1	.	.	DDE Tn7 confirm=10.8;Tn7 DDE ctr=-0.9
O=C(NCCC1=CCCCC1)c1ccc(-n2cncn2)c([N+](=O)[O-])c1	161.9*	-1.7	24.1*	0.1	2.4	4.6	DDE Tn7 confirm=2.4;Tn7 DDE ctr=4.6
CCOCCCNC(=S)N1CCC(C(=O)c2ccc(C)cc2)CC1	2.1	0.0	14.1*	0.0	.	.	DDE Tn7 confirm=1.3;Tn7 DDE ctr=-3.5
COC1=CC(=O)OC(c2ccc(C(F)(F)F)cc2)C1 (configuration not stated)	16.0*	25.6*	8.9	-0.1	1.1	-5.0
SMILES	DDE Tn6 FP inh	CendR NRP1 mod	Tn7 DDE FP	aDG glyco up	DDE Tn6 FP ctr	Tn6 DDE conf	others
CCN(CC)C(=O)C1=C(C)N(CCCOC)C(=O)C(CC(=O)NCc2ccco2)C1 (configuration not stated)	-0.4	1.4	-10.3	0.1	.	.
CC(C)C1C(=O)N(Cc2cn(Cc3ccco3)nn2)CCS(=O)(=O)N1Cc1ccc(-c2ccc(F)cc2)cc1 (configuration not stated)	0.3	1.3	-7.9	0.0	.	.
Cc1ccc(C(=O)NNC(=O)CSc2nnc(C3CC3)n2C)cc1	0.9	-1.8	-8.8	-0.1	.	.
COc1ccc(C(=O)CSc2nnc(-c3cccnc3)n2-c2ccc(C)cc2)cc1	2.3	.	-0.2	.	.	.
COc1ccc(-c2cn3c(C)c(C(=O)Nc4cccc(NC(C)=O)c4)sc3n2)cc1	-3.5	-10.5	14.1*	0.8	.	.	DDE Tn7 confirm=4.8;Tn7 DDE ctr=-5.3
COc1ccc(OC)c(-c2nnc(SCC(=O)N3CCOCC3)o2)c1	18.8*	-3.0	1.6	-0.1	6.7	-3.2
C/C(=N\N=c1/sc2ccccc2n1C)c1ccc(N2CCOCC2)cc1	2.0	-6.8	-4.7	-0.2	.	.
Cc1cc2ccccc2n1CCNC(=O)C1CCCCC1	39.5*	0.3	-8.3	-0.2	0.0	-2.6
Cc1ccc(C(O)c2ncc(-c3ccccc3Cl)[nH]2)cc1 (configuration not stated)	4.4	-2.6	3.2	0.2	.	.
COc1ccc(CN(CCN2CCOCC2)C(=O)c2ccc(F)cc2Cl)cc1OC	0.6	.	6.4	.	.	.
CCC(c1nnnn1-c1ccc2c(c1)OCCO2)N1CCN(C(C)=O)CC1 (configuration not stated)	4.5	3.0	-2.0	-0.2	.	.
O=C(NNC1=C(C(=O)C(F)(F)F)CCC1)c1cccc(O)c1	-7.5	-10.0	1.5	0.8	.	.
CC(=O)Nc1ccc(CN2C(=O)C(CCc3ccccc3)ON=C2c2cnccn2)cc1 (configuration not stated)	5.7	-1.5	-1.8	-0.1	.	.
COc1ccc(CNC(=O)O[C@H]2CC[C@@]34CCCN3C(=O)CCC[C@H]4[C@H]2C)cc1OC	-1.1	.	-0.3	.	.	.
O=C(NC(Cc1cccc(F)c1)C(=O)O)C1CCCCC1 (configuration not stated)	15.9*	-2.2	-2.6	-0.2	-1.9	-6.1
CC(=O)NCc1ccc(S(=O)(=O)NC(C(=O)O)C(C)C)cc1 (configuration not stated)	16.0*	-6.0	8.5	0.1	-5.7	-10.0
CC(=O)N(c1ccc2oc(=O)sc2c1)S(=O)(=O)c1ccccc1	-4.4	-3.5	-1.3	-0.1	.	.
